According to ChEMBL document CHEMBL5252537, “Usnic Acid Benzylidene Analogues as Potent Mechanistic Target of Rapamycin Inhibitors for the Control of Breast Malignancies” (J Nat Prod, 2017):
Active and inactive are the calls of the source. The calls are words filed in the database; no cut-off is given here.

Legend:
MCF7 [1] = assay: Inhibition of colony formation in human MCF7 cells at 0.2 uM incubated for 8 days by inverted phase contrast microscopic analysis; assay type: functional; conditions: MCF7, 192 h, time 8 day
Outline: (§1)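 Soft agar assay: 5 × 10^3 MCF-7 cells per well in a cell/agar matrix layered over a base agar layer. Overlaid with 10% serum medium containing 0.2 or 0.6 μM compound, or DMSO. Colonies photographed under inverted phase-contrast microscopy after 8 days. Matrix then solubilized, MTT added (4 h, 37 °C), detergent added, A570 read. Growth normalized to DMSO.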

MDA-MB-231 [2] = assay: Induction of autophagy in human MDA-MB-231 cells assessed as autophagic vacuoles by microscopic analysis; assay type: functional, cell-based
Outline: (§2)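 Cells of each line treated with compound and examined by light microscopy for autophagic vacuoles, compared with control cells.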

MCF7 [3] = assay: Antitumor activity against human MCF7 cells xenografted in athymic nude mouse assessed as reduction in mean tumor volume at 10 mg/kg, ip measured after 75 days post inoculation (reference value: 1093 +/- 185 mm3); conditions: time 75 day
MCF7 [4] = assay: Induction of autophagy in human MCF7 cells assessed as increase in LC3 level at 0.4 to 0.8 uM by Western blotting analysis; assay type: functional, cell-based; conditions: dose 0.4-0.8 µM
Outline: (§3)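 Cells seeded at 5 × 10^5 per 100 mm dish and allowed to attach overnight. Treated with compound or DMSO for 72 h (HGF 100 ng/mL added for MDA-MB-231). Lysed in RIPA buffer with protease inhibitors. 30 μg protein run on SDS-PAGE, transferred to PVDF, blocked in 5% BSA/TBST. Primary antibodies overnight at 4 °C, HRP secondary antibodies, chemiluminescent detection.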

MCF-10A = assay: Cytotoxicity against human MCF-10A cells at 6 times of IC50 incubated for 24 hrs by MTT assay; assay type: toxicity, cell-based
Outline: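 MCF-10A cells seeded at 3 × 10^4/well and allowed to attach overnight. Treated with compound in serum-free medium, in triplicate, for 24 h; vehicle wells got the maximum DMSO amount. Doxorubicin (10 μM) was the positive control. MTT for 4 h, formazan dissolved in DMSO, A570 blank-subtracted. Cell numbers from a standard curve; viability expressed versus DMSO wells.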

MCF7 [5] = assay: Antitumor activity against human MCF7 cells xenografted in athymic nude mouse assessed as inhibition of tumor growth at 10 mg/kg, ip administered for 3 weeks; set-up: scale not given: the % may be the effect or the level left
T47D [6] = assay: Induction of autophagy in human T47D cells assessed as autophagic vacuoles by microscopic analysis; assay type: functional, cell-based; outline: as §2
BT-474 = assay: Induction of autophagy in human BT-474 cells assessed as autophagic vacuoles by microscopic analysis; assay type: functional, cell-based; outline: as §2
MDA-MB-231 [7] = assay: Antimigratory activity in human MDA-MB-231 cells assessed as inhibition of cell migration after 23 hrs by scratch wound healing assay; assay type: functional, cell-based
Outline: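 Cells seeded at 1 × 10^5/well and grown to a confluent monolayer, then scratched with a 200 μL pipet tip. Held 5 h in serum-free medium, then given medium with HGF (100 ng/mL) plus compound or DMSO. Norstictic acid (15 μM) was the positive control. Wound width photographed at 0 h and followed up to 24 h; cells MeOH-fixed. Percent migration from wound thickness versus DMSO wells; IC50 calculated.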

[8] = molecular target: Serine/threonine-protein kinase mTOR (Homo sapiens) (UniProt P42345); assay: In vivo inhibition of mTOR in human MDA-MB-231/GFP cells xenografted in athymic nude mouse assessed as downregulation of phosphorylated S6K level at 10 mg/kg, ip
[9] = molecular target: Serine/threonine-protein kinase mTOR (Homo sapiens) (UniProt P42345); assay: Inhibition of mTOR in human […] cells assessed as reduction in phosphorylated 4E-BP1 level at 0.25 to 0.5 uM by Western blot analysis; assay type: cell-based; conditions: MCF7, dose 0.25-0.5 µM; outline: as §3
MDA-MB-231 [10] = assay: Anti-invasive activity in human MDA-MB-231 cells after 24 hrs […]; assay type: functional, cell-based; conditions: MDA-MB-231, 24 h
T47D [11] = assay: Antiproliferative activity against human T47D cells incubated for 72 hrs by MTT assay; assay type: functional, cell-based
Outline: (§4)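 Cells seeded at 5 × 10^3/well and allowed to attach overnight, then washed with PBS. Compound diluted from 10 mM DMSO stock into medium (100 ng/mL HGF added for c-Met-expressing cells), in triplicate, 72 h at 37 °C. MTT added for 4 h, formazan dissolved in DMSO, absorbance read at 570 nm. Cell numbers taken from a standard curve; IC50 calculated.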

MCF7 [12] = assay: Induction of autophagy in human MCF7 cells assessed as autophagic vacuoles by microscopic analysis; assay type: functional, cell-based; outline: as §2
MDA-MB-231 [13] = assay: Antitumor activity against human MDA-MB-231/GFP cells xenografted in athymic nude mouse assessed as reduction in mean tumor volume at 10 mg/kg, ip measured after 34 days post inoculation (reference value: 1835 +/- 251 mm3); conditions: time 34 day
[14] = molecular target: Serine/threonine-protein kinase mTOR (Homo sapiens) (UniProt P42345); assay: Inhibition of mTOR in human MDA-MB-231 cells assessed as reduction in p-S6K level at 0.25 to 0.5 uM by Western blot analysis; assay type: cell-based; conditions: dose 0.25-0.5 µM; outline: as §3
MCF7 [15] = assay: Induction of autophagy in human MCF7 cells assessed as increase in beclin-1 level at 0.4 to 0.8 uM by Western blotting analysis; assay type: functional, cell-based; conditions: dose 0.4-0.8 µM; outline: as §3
MCF7 [16] = assay: Antiproliferative activity against human MCF7 cells incubated for 72 hrs by MTT assay; assay type: functional, cell-based; conditions: MCF7, 72 h; outline: as §4
[17] = molecular target: Serine/threonine-protein kinase mTOR (Homo sapiens) (UniProt P42345); assay: Inhibition of mTOR in human MDA-MB-231 cells assessed as reduction in phosphorylated 4E-BP1 level at 0.25 to 0.5 uM by Western blot analysis; assay type: cell-based; conditions: dose 0.25-0.5 µM; outline: as §3
MDA-MB-231 [18] = assay: Antitumor activity against human MDA-MB-231/GFP cells xenografted in athymic nude mouse assessed as inhibition of tumor growth at 10 mg/kg, ip administered for 3 weeks; set-up: scale not given: the % may be the effect or the level left
[19] = Toxicity in athymic nude mouse xenografted with human MCF7 cells assessed as reduction in body weight at 10 mg/kg, ip measured after 75 days post inoculation; conditions: in vivo, 1800 h
SK-BR-3 = assay: Antiproliferative activity against human SK-BR-3 cells incubated for 72 hrs by MTT assay; assay type: functional, cell-based; conditions: SK-BR-3, 72 h; outline: as §4
[20] = molecular target: Serine/threonine-protein kinase mTOR (Homo sapiens) (UniProt P42345); assay: In vivo inhibition of mTOR in human MCF7 cells xenografted in athymic nude mouse assessed as downregulation of phosphorylated 4E-BP1 level at 10 mg/kg, ip
MCF7 [21] = assay: Inhibition of colony formation in human MCF7 cells assessed as reduction in colony diameter at 0.2 uM incubated for 8 days by inverted phase contrast microscopic analysis (reference value: 50 micrometer); assay type: functional; conditions: time 8 day; outline: as §1

For `CC(=O)C1=C(O)C=C2Oc3c(C(=O)/C=C/c4ccc(OC(F)(F)F)cc4)c(O)c(C)c(O)c3[C@]2(C)C1=O`, the inhibition at 0.2 µM (MCF7 [1]) was 22.9%, the Activity (MDA-MB-231 [2]) was “Active” and the Activity (MCF7 [3]) was 385 mm3. The Activity (MCF7 [4]) was “Active”, the Activity (MCF-10A) was “Non-Toxic” and the Activity (MCF7 [5]) was 64.8%. The Activity (T47D [6]) was “Active”, the Activity (BT-474) was “Active” and the Activity (MDA-MB-231 [7]) was “Dose-Dependent Effect”. For the same molecule, the IC50 (MDA-MB-231 [7]; MDA-MB-231, 23 h) was 510 nM, the inhibition [8] was “Active” and the inhibition [9] was “Active”. For the same molecule, the IC50 (MDA-MB-231 [10]) was 420 nM, the IC50 (T47D [11]) was 330 nM and the Activity (MCF7 [12]) was “Active”. For the same molecule, the Activity (MDA-MB-231 [13]) was 692 mm3, the inhibition [14] was “Active” and the Activity (MCF7 [15]) was “Active”. The IC50 (MCF7 [16]) was 280 nM, the inhibition [17] was “Active” and the Activity (MDA-MB-231 [18]) was 62.3%. For the same molecule, the Activity [19] was “Non-Toxic”, the IC50 (SK-BR-3) was 400 nM and the inhibition [20] was “Active”. The Activity (MCF7 [21]) was 370 um.
